Activity, IC50 and Ki data for 23 compounds are collected here from ChEMBL document CHEMBL1154485, “Novel 2-aryl-naphtho[1,2-d]oxazole derivatives as potential PTP-1B inhibitors showing antihyperglycemic activities” (Eur J Med Chem, 2009).

The test system of assay [1] is Rattus norvegicus. Description: Antihyperglycemic activity against sucrose-loaded Charles-Foster Wistar albino rat assessed as reduction in blood glucose at 100 mg/kg, po administered 30 mins before sucrose challenge relative to control. Set-up: scale not given: the % may be the effect or the level left. It counts as functional. The essentials:
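Male Charles Foster/Wistar rats, 160 ± 20 g, fasted 16 h, selected at 60e80 mg/dl glucose, groups of 5-6. Compound given orally at 100 mg/kg in 1.0% gum acacia; sucrose 10.0 g/kg orally 30 min later. Glucose read by glucometer at 30-120 min. Percent activity derived from AUC versus vehicle.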

Assay [2] deals with T1, Tyrosine-protein phosphatase non-receptor type 1 (Homo sapiens, UniProt P18031).
T1 sequence (P18031 whole entry): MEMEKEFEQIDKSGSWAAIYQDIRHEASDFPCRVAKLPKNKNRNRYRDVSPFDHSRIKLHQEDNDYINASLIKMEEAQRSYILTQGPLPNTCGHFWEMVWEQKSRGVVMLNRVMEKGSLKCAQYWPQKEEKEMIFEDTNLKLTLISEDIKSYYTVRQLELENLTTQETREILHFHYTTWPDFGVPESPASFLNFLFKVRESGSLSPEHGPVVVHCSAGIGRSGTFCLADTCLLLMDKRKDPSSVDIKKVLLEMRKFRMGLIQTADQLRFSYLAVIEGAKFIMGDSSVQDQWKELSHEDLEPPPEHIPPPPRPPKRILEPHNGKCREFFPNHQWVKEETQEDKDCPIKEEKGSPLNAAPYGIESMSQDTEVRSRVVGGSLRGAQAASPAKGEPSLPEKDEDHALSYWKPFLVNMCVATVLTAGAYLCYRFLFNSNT
Description: Inhibition of PTP1B assessed as residual enzyme activity. Summed up: (§1)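 PTP-1B pre-incubated 10 min with compound, with or without 0.01% Triton X-100. Reaction: 10 mM pNPP in 50 mM HEPES pH 7.0 with 1 mM DTT and 2 mM EDTA, 30 min at 37 °C. Stopped with 0.1 N NaOH, p-nitrophenolate read at 410 nm (ε 1.78×10⁴ M⁻¹cm⁻¹). Single-concentration screen was the mean of three independent sets. Sodium orthovanadate served as standard.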

Assay [3] addresses T1, Tyrosine-protein phosphatase non-receptor type 1. The assay can be described thus: Inhibition of PTP1B assessed as residual enzyme activity in presence of Triton X-100. The essentials:
as §1

For assay [4], the system named is Rattus norvegicus. The assay can be described thus: Antihyperglycemic activity against sucrose-challenged streptozotocin-induced fasted Sprague-Dawley rat assessed as reduction in blood glucose at 100 mg/kg, po administered 30 mins before sucrose challenge measured after 5 hrs post sucrose dose relative to control. It is filed as functional. Details: scale not given: the % may be the effect or the level left. The essentials:
(§2)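 Male Sprague Dawley rats, 160 ± 20 g, overnight fasted, given streptozotocin 45 mg/kg i.p. in citrate buffer pH 4.5. Rats at 144-270 mg/dl glucose after 48 h were used, 5-6 per group. Oral dose 100 mg/kg in 1.0% gum acacia, sucrose 2.5 g/kg 30 min later. Glucose read at 30-300 min and 24 h. Activity derived from AUC versus control.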

In assay [5] the test system is Rattus norvegicus. The assay can be described thus: Antihyperglycemic activity against sucrose-challenged streptozotocin-induced fasted Sprague-Dawley rat assessed as reduction in blood glucose at 100 mg/kg, po administered 30 mins before sucrose challenge measured after 24 hrs post sucrose dose relative to control. It counts as functional. Details: scale not given: the % may be the effect or the level left. Summed up: as §2

Assay [6] is filed under the species Mus musculus. The assay can be described thus: Antihyperglycemic activity against C57BL/KsBom db/db type 2 diabetic mouse model assessed as decrease in postprandial blood glucose level on day 3 by OGTT relative to control. It counts as functional. Details: concentration or dose not given beside the values.
For assay [7], the species on record is Mus musculus. The assay can be described thus: Antihyperglycemic activity against C57BL/KsBom db/db type 2 diabetic mouse model assessed as decrease in postprandial blood glucose level on day 6 by OGTT relative to control. It counts as functional. Details: scale not given: the % may be the effect or the level left. The essentials:
(§3)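 Male and female C57BL/KsBom-db mice, 12e18 weeks, 40e50 g, ten used, vehicle 1.0% gum acacia. Day 6 postprandial protocol: glucose read at -0.5 and 0 h, then at 1, 2, 3, 4 and 6 h after dosing. Day 10 OGTT: overnight fast, drug given at -30 min, glucose 3 g/kg at 0 min, glucose read at 30-120 min.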

Assay [8] has as its system Mus musculus. Description: Antidyslipidemic activity in C57BL/KsBom db/db diabetic mouse assessed as reduction in plasma cholesterol level at 100 mg/kg, po. It is filed as functional. Details: scale not given: the % may be the effect or the level left. The essentials: (§4)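 Male and female C57BL/KsBom-db mice, 12e18 weeks, 40e50 g, ten per experiment, housed by sex at 23 °C on a 12/12 h cycle. Test drug given orally at 100 mg/kg in gum acacia (1.0%); vehicle controls received gum acacia only. Dosing ran 10 days. Effects on triglyceride, cholesterol and HDL are reported as % change.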

Assay [9] has as its system Mus musculus. The assay can be described thus: Antidyslipidemic activity in C57BL/KsBom db/db diabetic mouse assessed as reduction in plasma triglyceride level at 100 mg/kg, po. It counts as functional. Details: scale not given: the % may be the effect or the level left. The essentials:
as §4

Assay [10] has as its system Mus musculus. Description: Antidyslipidemic activity in C57BL/KsBom db/db diabetic mouse assessed as increase in high-density lipoprotein cholesterol level at 100 mg/kg, po. It counts as functional. Summed up: as §4
The species entered for assay [11] is Mus musculus. Description: Antihyperglycemic activity against C57BL/KsBom db/db type 2 diabetic mouse model assessed as decrease in postprandial blood glucose level on day 10 by OGTT relative to control. It is filed as functional. Details: scale not given: the % may be the effect or the level left. The essentials:
as §3

`O=C(O)COc1ccc(-c2nc3c(ccc4ccccc43)o2)cc1`: the Activity in assay [1] is 4.6%.

As a reminder, the IC50 is the concentration that gives 50% inhibition. Broadly, the Ki is the equilibrium dissociation constant of an inhibitor or competing ligand from its target. For `c1ccc2c(c1)ccc1oc(-c3ccc(OCCN4CCCC4)cc3)nc12`, in assay [1], the Activity is 8.7%. Moreover, in assay [2], the IC50 came out at 5.71 µM and the Ki turned out to be 34.2 µM. In [3], the IC50 was determined as 5.7 µM and the Ki worked out at 37 µM.

Turning to `c1ccc2c(c1)ccc1oc(-c3ccc(OCCCN4CCCCC4)cc3)nc12`, the figures for the Activity in assay [4], in assay [5] and in assay [1] were 13.4%, 11.2% and 25%, respectively.

Take `c1ccc2c(c1)ccc1oc(-c3ccc(OCCCN4CCCC4)cc3)nc12`: the Activity amounted to 12.6% in assay [4], 12.9% in assay [5] and 17.2% in assay [1].

Take `COc1ccc(NCCCOc2ccc(-c3nc4c(ccc5ccccc54)o3)cc2)cc1`: the Activity in assay [1] is 11.8%.

As for `CCCCN(C)CCCOc1ccc(-c2nc3c(ccc4ccccc43)o2)cc1`, the Activity in assay [4] was 7.8%; in assay [5] it was 9.2%; in [1], 14.7%.

On to `CCOC(=O)COc1ccc(-c2nc3c(ccc4ccccc43)o2)cc1`, for which the Activity in assay [1] was 11.4%.

Take `O=C(O)CCCOc1ccc(-c2nc3c(ccc4ccccc43)o2)cc1`: the Activity in assay [1] turned out to be 5.8%.

With `Oc1ccc(-c2nc3c(ccc4ccccc43)o2)cc1`, the Activity in assay [1] is on record as 10.8%.

Take `CCN(CC)CCCOc1ccc(-c2nc3c(ccc4ccccc43)o2)cc1`: the Activity in assay [4] was 11.5%; in [5], 13.6%; in assay [1], 20.5%; in assay [6] it was 10.8%. In addition, the IC50 in [2] is 3.4 µM; in assay [3], 3.36 µM. Moreover, the Ki was found to be 40.5 µM in assay [2] and 41 µM in assay [3].

As to `ClCCCOc1ccc(-c2nc3c(ccc4ccccc43)o2)cc1`, the Activity in [1] is 7.4%.

In the case of `c1ccc2c(c1)ccc1oc(-c3ccc(OCCN4CCCCC4)cc3)nc12`, the Activity is on record as 16.4% in assay [4], 15.7% in [5], 26.9% in assay [1] and 10.4% in [6]. The values for the IC50 in [2] and in [3] were 1.9 µM and 1.86 µM, respectively. In addition, the Ki in assay [2] turned out to be 27.5 µM; in [3], 27.1 µM.

`CCN(CC)CCOc1ccc(-c2nc3c(ccc4ccccc43)o2)cc1`: the Activity in assay [4] was 11.4%; in assay [5], 9.7%; in assay [1], 21.7%. Besides, the IC50 in assay [2] was found to be 4.6 µM; in assay [3], 4.55 µM. In addition, the Ki is 35 µM in assay [2] and 35.5 µM in assay [3].

Take `CCCCCCCCNCCCOc1ccc(-c2nc3c(ccc4ccccc43)o2)cc1`: in [1], the Activity was 15%.

For the compound `CN(C)CCOc1ccc(-c2nc3c(ccc4ccccc43)o2)cc1`, the Activity in assay [4] came out at 27.9%; in assay [5] it was 25.7%; in assay [1] it was 35.9%; in assay [7] it was 21.4%; in assay [8], 17.6%; in [9], 10.5%. For the same compound, the results for the Activity in assay [10], in assay [11] and in assay [6] were 3%, 23.6% and 18.9%, respectively. In addition, the IC50 was 3.51 µM in assay [2] and 3.56 µM in assay [3]. Also, the Ki was 25.1 µM in assay [2] and 28.7 µM in [3].

Turning to `CN(C)CCCOc1ccc(-c2nc3c(ccc4ccccc43)o2)cc1`, the Activity in [4] was 15.6%; in [5], 20.3%; in [1], 25.2%; in assay [6], 16.7%. For the same compound, the values for the IC50 in assay [2] and in assay [3] were 3.5 µM and 3.52 µM, respectively. Further, the Ki in assay [2] was 34.1 µM; in assay [3], 36.3 µM.

On to `CCCCN(C)CCOc1ccc(-c2nc3c(ccc4ccccc43)o2)cc1`, for which the Activity in [4] was 17.4%; in [5] it was 18.7%; in assay [1], 35.3%; in assay [7], 22.4%; in [8], 12.2%; in [9], 7.5%. In addition, the Activity in [10] is 1.3%; in assay [11], 24.1%; in assay [6], 22.3%. Also, the IC50 in assay [2] stood at 2.5 µM; in [3], 2.52 µM. For the same compound, the Ki in assay [2] turned out to be 44.4 µM; in [3], 41 µM.

For the compound `CCOC(=O)CCCOc1ccc(-c2nc3c(ccc4ccccc43)o2)cc1`, in assay [1], the Activity is listed as 9.5%.

`CC(=O)Oc1ccc(-c2nc3c(ccc4ccccc43)o2)cc1`: in assay [1], the Activity is listed as 16.8%.

With `Cc1ccc(NCCCOc2ccc(-c3nc4c(ccc5ccccc54)o3)cc2)cc1`, the results for the Activity in assay [4], in [5] and in assay [1] were 14.6%, 15.2% and 17.2%, respectively.

`Cc1ccc(S(=O)(=O)NC(=O)NN2CC3CCCC3C2)cc1` (configuration not stated) [GLICLAZIDE]: the Activity was 27.7% in assay [4], 44.8% in [1] and 17.4% in [6].

Turning to `COc1ccc(Cl)cc1C(=O)NCCc1ccc(S(=O)(=O)NC(=O)NC2CCCCC2)cc1` [GLYBURIDE], the Activity is reported as 32.8% in [4], 33.9% in [1] and 13.6% in assay [6].

Turning to `CN(C)C(=N)NC(=N)N` [METFORMIN], the Activity in assay [5] was found to be 20.2%; in [1], 12.9%; in assay [6], 11.2%.
